Data published in ChEMBL document CHEMBL1139103, “Identification of novel glycine sulfonamide antagonists for the EP1 receptor” (Bioorg Med Chem Lett, 2007).

Columns and labels:
[1] = target: T1, Prostaglandin E2 receptor EP1 subtype (Homo sapiens, UniProt P34995); assay: Antagonist activity at human EP1 expressed in CHOK1 cells receptor assessed as inhibition of intracellular calcium mobilization by FLIPR assay; assay type: functional, cell-based, CHO-K1
T1 sequence (P34995 whole entry): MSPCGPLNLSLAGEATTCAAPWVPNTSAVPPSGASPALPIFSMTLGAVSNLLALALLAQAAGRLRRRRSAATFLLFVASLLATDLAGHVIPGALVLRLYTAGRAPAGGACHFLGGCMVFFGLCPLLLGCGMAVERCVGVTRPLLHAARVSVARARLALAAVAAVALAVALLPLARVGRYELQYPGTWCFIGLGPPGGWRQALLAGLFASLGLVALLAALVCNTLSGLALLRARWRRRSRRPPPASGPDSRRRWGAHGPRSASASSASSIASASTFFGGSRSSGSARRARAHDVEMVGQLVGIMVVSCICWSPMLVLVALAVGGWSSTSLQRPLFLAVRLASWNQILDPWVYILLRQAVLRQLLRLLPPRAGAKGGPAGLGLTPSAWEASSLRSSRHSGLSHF
Procedure, shortened: (§1)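 Stable EP1- or EP3-transfected CHO-K1 whole cells loaded with calcium-sensitive dye Fluo-3; inhibition of PGE2-evoked intracellular Ca2+ mobilisation read on a fluorimetric imaging plate reader (FLIPR). IC50s converted to pKi. Means of at least two experiments unless specified.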

Cytochrome P450 2C19 = Cytochrome P450 2C19 (Homo sapiens, UniProt P33261); assay: Inhibition of CYP2C19; assay type: ADME
Cytochrome P450 2C9 = Cytochrome P450 2C9 (Homo sapiens, UniProt P11712); assay: Inhibition of CYP2C9; assay type: ADME
Homo sapiens = organism: Homo sapiens; assay: Selectivity for EP1 receptor over EP3 receptor
[2] = target: Prostaglandin F2-alpha receptor (Homo sapiens, UniProt P43088); assay: Inhibition of FP receptor
Cytochrome P450 2D6 = Cytochrome P450 2D6 (Homo sapiens, UniProt P10635); assay: Inhibition of CYP2D6; assay type: ADME
[3] = target: T1, Prostaglandin E2 receptor EP1 subtype; assay: Displacement of [3H]PGE2 from EP1 expressed in CHO cells; assay type: cell-based
Procedure, shortened: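 Membranes from stable EP1-transfected CHO-K1 cells incubated with compound and [3H]-PGE2 (3 nM final) for 30 min at 30 °C. Bound radioactivity counted by liquid scintillation. Means of at least four experiments.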

Thromboxane A2 receptor = target: T2, Thromboxane A2 receptor (Homo sapiens, UniProt P21731); assay: Inhibition of TP receptor
T2 sequence (P21731 whole entry): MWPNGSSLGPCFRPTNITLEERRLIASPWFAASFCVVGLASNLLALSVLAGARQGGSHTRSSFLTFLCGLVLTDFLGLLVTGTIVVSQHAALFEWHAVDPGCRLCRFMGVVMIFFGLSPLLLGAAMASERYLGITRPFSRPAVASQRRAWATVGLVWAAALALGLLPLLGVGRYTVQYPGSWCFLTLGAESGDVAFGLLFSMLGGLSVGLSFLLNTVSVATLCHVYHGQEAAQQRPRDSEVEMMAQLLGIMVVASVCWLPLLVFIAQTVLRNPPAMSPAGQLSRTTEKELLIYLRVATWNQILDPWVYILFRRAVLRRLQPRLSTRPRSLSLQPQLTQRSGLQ

Cytochrome P450 3A4 = Cytochrome P450 3A4 (Homo sapiens, UniProt P08684); assay: Inhibition of CYP3A4; assay type: ADME
Cytochrome P450 1A2 = target: T3, Cytochrome P450 1A2 (Homo sapiens, UniProt P05177); assay: Inhibition of CYP1A2; assay type: ADME
T3 sequence (P05177 whole entry): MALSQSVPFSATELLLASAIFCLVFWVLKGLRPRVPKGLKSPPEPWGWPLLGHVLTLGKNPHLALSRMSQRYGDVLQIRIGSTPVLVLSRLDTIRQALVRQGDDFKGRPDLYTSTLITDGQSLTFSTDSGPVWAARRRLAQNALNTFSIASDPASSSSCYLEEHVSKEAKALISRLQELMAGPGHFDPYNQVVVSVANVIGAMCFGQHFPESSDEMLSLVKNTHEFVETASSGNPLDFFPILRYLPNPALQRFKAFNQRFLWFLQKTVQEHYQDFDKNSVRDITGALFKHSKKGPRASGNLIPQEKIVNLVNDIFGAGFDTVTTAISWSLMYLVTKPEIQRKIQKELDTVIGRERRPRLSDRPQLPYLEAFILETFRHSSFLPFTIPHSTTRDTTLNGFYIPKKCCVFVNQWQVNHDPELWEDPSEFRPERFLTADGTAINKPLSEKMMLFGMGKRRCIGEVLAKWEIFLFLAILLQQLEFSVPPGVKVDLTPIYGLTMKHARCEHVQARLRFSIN

[4] = target: T4, Prostaglandin E2 receptor EP3 subtype (Homo sapiens, UniProt P43115); assay: Antagonist activity at human EP3 expressed in CHOK1 cells receptor assessed as inhibition intracellular calcium mobilization by FLIPR assay; assay type: functional, cell-based, CHO-K1; procedure, shortened: as §1
T4 sequence (P43115 whole entry): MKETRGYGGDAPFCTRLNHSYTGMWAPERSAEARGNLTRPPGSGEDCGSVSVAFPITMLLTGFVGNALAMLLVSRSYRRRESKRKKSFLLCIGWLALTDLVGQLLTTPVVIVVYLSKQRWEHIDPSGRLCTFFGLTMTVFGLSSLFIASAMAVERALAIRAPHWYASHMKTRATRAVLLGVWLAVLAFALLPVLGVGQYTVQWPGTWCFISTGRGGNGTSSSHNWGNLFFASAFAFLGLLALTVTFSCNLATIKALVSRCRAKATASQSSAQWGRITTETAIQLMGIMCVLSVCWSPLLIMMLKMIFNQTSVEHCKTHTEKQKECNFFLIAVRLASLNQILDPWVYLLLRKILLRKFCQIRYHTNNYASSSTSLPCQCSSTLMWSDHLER

[5] = target: T1, Prostaglandin E2 receptor EP1 subtype; assay: Antagonist activity at human EP1 receptor expressed in CHO cells receptor by […] reporter gene assay; assay type: functional, cell-based; settings: read-out: pA2 (converted)
Procedure, shortened: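 CHO cells stably co-transfected with NFAT reporter gene and human EP1 (pCIN3) were quiesced 24 h before assay. PGE2 concentration-response curves run without antagonist and with five antagonist concentrations, 4 h incubation, luciferase readout. Dose ratios from PGE2 EC50s; log(dose ratio − 1) vs log[antagonist] fitted by linear regression to give pA2 and slope.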

Cytochrome P450 2C9, sequence (P11712 whole entry): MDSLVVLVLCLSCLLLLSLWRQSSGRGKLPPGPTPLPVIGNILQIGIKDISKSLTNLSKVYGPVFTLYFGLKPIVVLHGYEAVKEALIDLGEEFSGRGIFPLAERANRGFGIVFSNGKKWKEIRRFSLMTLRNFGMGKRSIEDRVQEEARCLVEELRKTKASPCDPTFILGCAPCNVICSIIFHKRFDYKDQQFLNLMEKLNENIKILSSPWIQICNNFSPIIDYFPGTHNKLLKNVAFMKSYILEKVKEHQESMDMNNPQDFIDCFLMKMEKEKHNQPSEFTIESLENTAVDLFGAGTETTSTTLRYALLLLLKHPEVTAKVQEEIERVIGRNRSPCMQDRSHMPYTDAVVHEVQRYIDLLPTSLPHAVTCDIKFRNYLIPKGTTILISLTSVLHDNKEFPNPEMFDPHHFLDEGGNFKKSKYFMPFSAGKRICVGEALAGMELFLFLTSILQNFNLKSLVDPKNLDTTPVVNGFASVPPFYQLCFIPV
Cytochrome P450 3A4, sequence (P08684 whole entry): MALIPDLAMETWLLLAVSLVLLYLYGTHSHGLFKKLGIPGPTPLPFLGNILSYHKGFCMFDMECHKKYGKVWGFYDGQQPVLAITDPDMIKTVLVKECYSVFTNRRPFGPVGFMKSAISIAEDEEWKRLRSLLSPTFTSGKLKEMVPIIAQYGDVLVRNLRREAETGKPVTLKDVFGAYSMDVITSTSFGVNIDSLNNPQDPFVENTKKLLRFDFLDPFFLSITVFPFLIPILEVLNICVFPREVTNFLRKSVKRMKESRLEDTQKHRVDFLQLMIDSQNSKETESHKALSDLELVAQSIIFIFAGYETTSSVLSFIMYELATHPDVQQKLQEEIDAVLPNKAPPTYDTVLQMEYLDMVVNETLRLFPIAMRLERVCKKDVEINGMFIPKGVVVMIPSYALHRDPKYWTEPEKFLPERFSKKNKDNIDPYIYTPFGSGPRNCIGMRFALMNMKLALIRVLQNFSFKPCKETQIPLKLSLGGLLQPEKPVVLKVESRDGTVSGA
Cytochrome P450 2C19, sequence (P33261 whole entry): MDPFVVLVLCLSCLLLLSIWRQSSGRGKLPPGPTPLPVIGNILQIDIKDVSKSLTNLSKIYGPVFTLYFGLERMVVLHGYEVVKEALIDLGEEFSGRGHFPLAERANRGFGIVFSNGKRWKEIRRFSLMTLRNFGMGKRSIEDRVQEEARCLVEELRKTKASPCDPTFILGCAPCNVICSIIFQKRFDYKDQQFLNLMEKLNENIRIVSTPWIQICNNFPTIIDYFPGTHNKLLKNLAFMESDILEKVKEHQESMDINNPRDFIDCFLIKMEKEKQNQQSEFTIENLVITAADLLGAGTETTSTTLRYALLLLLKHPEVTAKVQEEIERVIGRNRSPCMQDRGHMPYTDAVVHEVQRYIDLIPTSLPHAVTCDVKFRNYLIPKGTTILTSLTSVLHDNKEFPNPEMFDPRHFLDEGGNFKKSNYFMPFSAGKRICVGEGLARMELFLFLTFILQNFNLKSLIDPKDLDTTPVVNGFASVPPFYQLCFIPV
Cytochrome P450 2D6, sequence (P10635 whole entry): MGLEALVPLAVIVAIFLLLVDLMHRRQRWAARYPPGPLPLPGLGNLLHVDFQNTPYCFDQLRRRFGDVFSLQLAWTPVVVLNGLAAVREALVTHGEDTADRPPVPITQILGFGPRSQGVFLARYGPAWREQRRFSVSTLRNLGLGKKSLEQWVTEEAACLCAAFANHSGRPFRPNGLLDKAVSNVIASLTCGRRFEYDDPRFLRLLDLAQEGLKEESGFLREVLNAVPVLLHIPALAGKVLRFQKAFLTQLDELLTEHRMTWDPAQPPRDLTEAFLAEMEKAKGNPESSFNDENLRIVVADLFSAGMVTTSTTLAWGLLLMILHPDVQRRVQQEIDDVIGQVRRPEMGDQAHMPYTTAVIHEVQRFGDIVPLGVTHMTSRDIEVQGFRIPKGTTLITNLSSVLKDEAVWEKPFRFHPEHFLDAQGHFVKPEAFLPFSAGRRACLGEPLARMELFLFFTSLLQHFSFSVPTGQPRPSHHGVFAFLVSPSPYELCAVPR
Prostaglandin F2-alpha receptor, sequence (P43088 whole entry): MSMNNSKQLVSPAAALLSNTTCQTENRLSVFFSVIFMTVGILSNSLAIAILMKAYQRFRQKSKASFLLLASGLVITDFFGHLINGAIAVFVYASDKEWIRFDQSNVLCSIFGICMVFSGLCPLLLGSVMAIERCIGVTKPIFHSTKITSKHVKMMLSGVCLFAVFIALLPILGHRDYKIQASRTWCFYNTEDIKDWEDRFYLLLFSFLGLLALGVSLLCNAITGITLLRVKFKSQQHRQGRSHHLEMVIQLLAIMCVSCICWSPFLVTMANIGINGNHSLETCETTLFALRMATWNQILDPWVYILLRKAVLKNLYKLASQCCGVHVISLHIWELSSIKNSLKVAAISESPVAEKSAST

CCc1ccccc1N(CC(=O)NCCc1ccc(OC)c(OC)c1)S(=O)(=O)c1cccc(C#N)c1
Ki [1]: 240 nM

Cc1ccc(S(=O)(=O)N(CC(=O)NCCc2cccc(O)c2)c2ccccc2C)cc1
Ki [1]: 204 nM

CCc1ccccc1N(CC(=O)NCCc1ccc(OC)c(OC)c1)S(=O)(=O)c1ccc(OC)cc1
Ki [1]: 170 nM

CCc1ccccc1N(CC(=O)NCCc1ccc(OC)c(OC)c1)S(=O)(=O)c1ccc(OC(F)(F)F)cc1
Ki [1]: 69.2 nM

CCc1ccccc1N(CC(=O)NCc1ccc(Cl)cc1)S(=O)(=O)c1ccc(C)cc1
IC50 (Cytochrome P450 2C19): 2000 nM | IC50 (Cytochrome P450 2C9): 6310 nM | Ratio pKi (Homo sapiens): 100 | IC50 [2]: 4170 nM | IC50 (Cytochrome P450 2D6): 100000 nM | Ki [3]: 10 nM | IC50 (Thromboxane A2 receptor): > 10000 nM | IC50 (Cytochrome P450 3A4): 251 nM | Ki [1]: 11.5 nM | IC50 (Cytochrome P450 1A2): 31600 nM | Ki [4]: 794 nM

CCc1ccccc1N(CC(=O)NCCc1ccc(OC)c(OC)c1)S(=O)(=O)c1ccccc1C#N
Ki [1]: > 3160 nM

COc1ccc(CCNC(=O)CN(c2ccccc2C)S(=O)(=O)c2ccc(C)cc2)c(F)c1OC
Ki [1]: 66.1 nM

COc1ccc(N(CC(=O)NCCc2ccc(OC)c(OC)c2)S(=O)(=O)c2ccc(C)cc2)cc1
Ki [1]: > 1580 nM

COc1ccc(CCNC(=O)CN(c2cccc(C)c2C)S(=O)(=O)c2ccc(C)cc2)cc1OC
Ki [1]: 12.9 nM

CCc1ccccc1N(CC(=O)NCCc1ccc(OC)c(OC)c1)S(=O)(=O)c1ccccc1C
Ki [1]: 166 nM

Cc1ccc(S(=O)(=O)N(CC(=O)NCCc2ccccc2)c2ccccc2C)cc1
Ki [1]: 1350 nM

Cc1ccc(S(=O)(=O)N(CC(=O)NCCc2ccc(Cl)cc2)c2ccccc2C)cc1
Ki [1]: 661 nM

CCc1ccccc1N(CC(=O)NCc1cccc(OC)c1)S(=O)(=O)c1ccc(C)cc1
Ki [3]: 79.4 nM | Ki [1]: 138 nM

CCc1ccccc1N(CC(=O)NCCc1ccc(OC)c(OC)c1)S(=O)(=O)c1ccc(C(F)(F)F)cc1
Ki [1]: 19.1 nM

COc1ccc(CCNC(=O)CN(c2ccc(Cl)cc2)S(=O)(=O)c2ccc(C)cc2)cc1OC
Ki [1]: 1290 nM

CCc1ccccc1N(CC(=O)NCCc1ccc(OC)c(OC)c1)S(=O)(=O)c1ccc(C#N)cc1
Ki [1]: 31.6 nM

COc1ccc(CCNC(=O)CN(c2ccc(F)cc2)S(=O)(=O)c2ccc(C)cc2)cc1OC
Ki [1]: > 1580 nM

CCc1ccccc1N(CC(=O)NCc1cccc(OC(F)(F)F)c1)S(=O)(=O)c1ccc(C)cc1
Ki [1]: 427 nM

CCc1ccccc1N(CC(=O)NCCc1ccc(OC)c(OC)c1)S(=O)(=O)c1ccc(C)cc1
Kb [5]: 5.01 nM | Ki [1]: 13.5 nM

Cc1ccc(S(=O)(=O)N(CC(=O)NCc2ccc(Cl)cc2)c2ncccc2C)cc1
Ki [3]: 794 nM | Ki [1]: > 1450 nM

Cc1ccc(S(=O)(=O)N(CC(=O)NCc2ccc(Cl)cc2)c2ccc(C)nc2)cc1
Ki [3]: > 1000 nM | Ki [1]: > 1450 nM

Cc1ccc(S(=O)(=O)N(CC(=O)NCc2ccc(Cl)cc2)c2ccc(C)cn2)cc1
Ki [3]: > 1000 nM | Ki [1]: > 1450 nM

COc1ccc(CCNC(=O)CN(c2ccccc2C)S(=O)(=O)c2ccc(C)cc2)cc1OC
Ki [1]: 38.9 nM

CNS(=O)(=O)c1cc(CCNC(=O)CN(c2ccccc2C)S(=O)(=O)c2ccc(C)cc2)ccc1O
Ki [1]: 3.72 nM

CCc1ccccc1N(CC(=O)NCc1ccccc1F)S(=O)(=O)c1ccc(C)cc1
Ki [1]: 135 nM

CCc1ccccc1N(CC(=O)NCc1ccc(OC)c(OC)c1)S(=O)(=O)c1ccc(C)cc1
Ki [3]: 25.1 nM | Ki [1]: 282 nM

CCc1ccccc1N(CC(=O)NCc1cccc(Cl)c1)S(=O)(=O)c1ccc(C)cc1
Ki [3]: 251 nM | Ki [1]: 1410 nM

COc1ccc(CCNC(=O)CN(c2ccc(Br)cc2)S(=O)(=O)c2ccc(C)cc2)cc1OC
Ki [1]: > 3800 nM

Cc1ccc(S(=O)(=O)N(CC(=O)NCc2ccc(Cl)cc2)c2cccnc2C)cc1
Ki [3]: 200 nM | Ki [1]: 676 nM

CCc1ccccc1N(CC(=O)NCc1ccc(Br)cc1)S(=O)(=O)c1ccc(C)cc1
Ki [1]: 22.9 nM

CCc1ccccc1N(CC(=O)NCc1ccc(C(F)(F)F)cc1)S(=O)(=O)c1ccc(C)cc1
Ki [1]: 209 nM

COc1ccc(CCNC(=O)CN(c2ccccc2)S(=O)(=O)c2ccc(C)cc2)cc1OC
Ki [1]: 589 nM

COc1ccc(CCNC(=O)CN(c2cccc(Br)c2)S(=O)(=O)c2ccc(C)cc2)cc1OC
Ki [1]: 34.7 nM

COc1ccc(CCNC(=O)CN(c2cccc(C(F)(F)F)c2)S(=O)(=O)c2ccc(C)cc2)cc1OC
Ki [1]: 30.9 nM

CCc1ccccc1N(CC(=O)NCc1ccccc1)S(=O)(=O)c1ccc(C)cc1
Ki [3]: 63.1 nM | Ki [1]: 224 nM

CCc1ccccc1N(CC(=O)NCCc1ccc(OC)c(OC)c1)S(=O)(=O)c1ccc(Br)cc1
Ki [1]: 28.8 nM

Cc1ccc(S(=O)(=O)N(CC(=O)NCc2ccc(Cl)cc2)c2cccc(C)n2)cc1
Ki [3]: > 1000 nM | Ki [1]: > 1450 nM

COc1ccc(CCNC(=O)CN(c2cccc(C)c2)S(=O)(=O)c2ccc(C)cc2)cc1OC
Ki [1]: 61.7 nM

Cc1ccc(S(=O)(=O)N(CC(=O)NCc2ccc(Cl)cc2)c2cccnc2)cc1
Ki [3]: > 1000 nM | Ki [1]: > 1450 nM

CCn1nccc1N(CC(=O)NCc1ccc(Cl)cc1)S(=O)(=O)c1ccc(C)cc1
Ki [3]: 158 nM | Ki [1]: 72.4 nM

Cc1ccc(S(=O)(=O)N(CC(=O)NCCc2ccc(NS(C)(=O)=O)cc2)c2ccccc2C)cc1
Ki [1]: 89.1 nM

COc1ccc(CCNC(=O)CN(c2cccc(Cl)c2)S(=O)(=O)c2ccc(C)cc2)cc1OC
Ki [1]: 61.7 nM

CCc1ccccc1N(CC(=O)NCCc1ccc(OC)c(OC)c1)S(=O)(=O)c1cccc(OC(F)(F)F)c1
Ki [1]: 708 nM

COc1ccc(CCNC(=O)CN(c2ccc(C)cc2)S(=O)(=O)c2ccc(C)cc2)cc1OC
Ki [1]: > 1120 nM

CCc1ccccc1N(CC(=O)NCc1ccc(OC)cc1)S(=O)(=O)c1ccc(C)cc1
Ki [3]: 25.1 nM | Ki [1]: 35.5 nM

Cc1ccc(S(=O)(=O)N(CC(=O)NCc2ccc(Cl)cc2)c2ccnn2C)cc1
Ki [3]: 398 nM | Ki [1]: 589 nM

CCc1ccccc1N(CC(=O)NCCc1ccc(OC)c(OC)c1)S(=O)(=O)c1ccccc1Cl
Ki [1]: 2000 nM

CCc1ccccc1N(CC(=O)NCc1ccccc1OC)S(=O)(=O)c1ccc(C)cc1
Ki [1]: 1070 nM

COc1ccc(CCNC(=O)CN(c2ccccc2C)S(=O)(=O)c2ccc(C)cc2)cc1
Ki [1]: 170 nM

COc1ccc(CCNC(=O)CN(c2ccccc2C)S(=O)(=O)c2ccccc2)cc1OC
Ki [1]: 741 nM

Cc1ccc(S(=O)(=O)N(CC(=O)NCc2ccc(Cl)cc2)c2ccccn2)cc1
Ki [3]: > 1000 nM | Ki [1]: > 1450 nM

CCc1ccccc1N(CC(=O)NCCc1ccc(OC)c(OC)c1)S(=O)(=O)c1cccc(C)c1
Ki [1]: 1660 nM
